The text below walks through data of ChEMBL document CHEMBL1156951, “Oxazolomycins: natural product lead structures for novel antibacterials by click fragment conjugation” (2010).

Activity calls are given as the source filed them. No cut-off for these calls is given here.

The first test has as its system Staphylococcus aureus. Description: Antibacterial activity against Staphylococcus aureus NCTC 6571 at 4 mg/ml by hole plate assay.
Details: not given
It counts as functional. In short, it runs like this: (§1)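 Hole-plate bioassay with samples at 4 mg/ml in 7:3 DMSO/H₂O, loaded into wells of bioassay plates and incubated overnight at 37 °C. The read-out was inhibition zone diameter in mm (±1 mm).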
Regarding `COC(=O)[C@]12CO[C@H](C(C)(C)C)N1C(=O)C(C)(C)[C@@]2(O)C#CCNC(=O)C(C)(C)C(O)c1ccccc1` (stereo partly drawn), the “diameter of the inhibition zone (DIZ)” value was “inactive”.
Regarding `COC(=O)[C@]1(CO)NC(=O)C(C)(C)[C@@]1(O)C#CCCCCn1cc(CNC(=O)C(C)(C)C(O)c2ccccc2)nn1` (stereo partly drawn), the “diameter of the inhibition zone (DIZ)” value is “inactive”.
Consider `CC1(C)C(=O)N[C@@](CO)(C(=O)O)[C@]1(O)C#Cc1ccccc1`, for which the “diameter of the inhibition zone (DIZ)” value is “inactive”.
Take `COC(=O)[C@]12CO[C@H](C(C)(C)C)N1C(=O)C(C)(C)[C@@]2(O)CCCCCCO`: the “diameter of the inhibition zone (DIZ)” value is “inactive”.
As to `COC(=O)[C@]12CO[C@H](C(C)(C)C)N1C(=O)C(C)(C)[C@@]2(O)C#CCCCCn1cc(CNC(=O)C(C)(C)C(O)CCCCc2ccccc2)nn1` (stereo partly drawn), the “diameter of the inhibition zone (DIZ)” value is “inactive”.
`CCCCCCCCC#C[C@]1(O)C(C)(C)C(=O)N2[C@@H](C(C)(C)C)OC[C@@]21C(=O)OC`: the “diameter of the inhibition zone (DIZ)” value is “inactive”.
On to `COC(=O)[C@]1(CO)NC(=O)C(C)(C)[C@@]1(O)CCCCCc1cc(CNC(=O)C(C)(C)C(O)CCCCc2ccccc2)on1` (stereo partly drawn), for which the “diameter of the inhibition zone (DIZ)” value is “inactive”.
With `COC(=O)[C@]12CO[C@H](C(C)(C)C)N1C(=O)C(C)(C)[C@@]2(O)C#CCCCCBr`, the “diameter of the inhibition zone (DIZ)” value is “inactive”.
Still for that read-out and setting: for `COC(=O)[C@]12CO[C@H](C(C)(C)C)N1C(=O)C(C)(C)[C@@]2(O)CCCCCc1cc(CNC(=O)C(C)(C)C(O)CCCCc2ccccc2)on1` (stereo partly drawn) the value was “inactive”.
Turning to `CCCCCCCC(O)C(C)(C)C(=O)NCc1cn(CCCCC#C[C@]2(O)C(C)(C)C(=O)N[C@@]2(CO)C(=O)OC)nn1` (stereo partly drawn), the “diameter of the inhibition zone (DIZ)” value was “inactive”.
Take `COC(=O)[C@]1(CO)NC(=O)C(C)(C)[C@@]1(O)C#CCNC(=O)C(C)(C)C(O)c1ccccc1` (stereo partly drawn): the “diameter of the inhibition zone (DIZ)” value was “inactive”.
Turning to `COC(=O)[C@]1(CO)NC(=O)C(C)(C)[C@@]1(O)C#Cc1ccccc1`, the “diameter of the inhibition zone (DIZ)” value is “inactive”.
For the compound `CCCCCCCC(O)C(C)(C)C(=O)NCc1cc(CCCCC[C@]2(O)C(C)(C)C(=O)N[C@@]2(CO)C(=O)OC)no1` (stereo partly drawn), the “diameter of the inhibition zone (DIZ)” value is “inactive”.
On the same count and under the same terms, for `CCCCCCCC(O)C(C)(C)C(=O)NCc1cn(CCCCC#C[C@]2(O)C(C)(C)C(=O)N3[C@@H](C(C)(C)C)OC[C@@]32C(=O)OC)nn1` (stereo partly drawn) the value was “inactive”; for `COC(=O)[C@]12CO[C@H](C(C)(C)C)N1C(=O)C(C)(C)[C@@]2(O)C#CCCCCO`, “inactive”.
The same measure, in the same setting: for `COC(=O)[C@]12CO[C@H](C(C)(C)C)N1C(=O)C(C)(C)[C@@]2(O)C#CCCCCn1cc(CNC(=O)C(C)(C)C(O)c2ccccc2)nn1` (stereo partly drawn) the value was “inactive”.
`CCCCCCCCC#C[C@]1(O)C(C)(C)C(=O)N[C@@]1(CO)C(=O)OC`: the “diameter of the inhibition zone (DIZ)” value was “inactive”.
For `COC(=O)[C@]12CO[C@H](C(C)(C)C)N1C(=O)C(C)(C)[C@@]2(O)CCCCCc1cc(CNC(=O)C(C)(C)C(O)c2ccccc2)on1` (stereo partly drawn), the “diameter of the inhibition zone (DIZ)” value is “inactive”.
Same read-out and setting: for `CCCCCCCC(O)C(C)(C)C(=O)NCc1cc(CCCCC[C@]2(O)C(C)(C)C(=O)N3[C@@H](C(C)(C)C)OC[C@@]32C(=O)OC)no1` (stereo partly drawn) the value was “inactive”; for `COC(=O)[C@]1(CO)NC(=O)C(C)(C)[C@@]1(O)CCCCCc1cc(CNC(=O)C(C)(C)C(O)c2ccccc2)on1` (stereo partly drawn), “inactive”.
Turning to `COC(=O)[C@]1(CO)NC(=O)C(C)(C)[C@@]1(O)C#CCCCCn1cc(CNC(=O)C(C)(C)C(O)CCCCc2ccccc2)nn1` (stereo partly drawn), the “diameter of the inhibition zone (DIZ)” value was “inactive”.

The test is the same for the next values; noted with them: read-out: DIZ.
Turning to `COC(=O)[C@]12CO[C@H](C(C)(C)C)N1C(=O)C(C)(C)[C@@]2(O)C#Cc1ccccc1`, the zone of inhibition at 4000 µg/mL was determined as 13 mm.

For the next test, the system named is Escherichia coli. Description: Antibacterial activity against Escherichia coli X580 at 4 mg/ml by hole plate assay. It counts as functional.
Details: not given
The essentials: as §1
On to `COC(=O)[C@]12CO[C@H](C(C)(C)C)N1C(=O)C(C)(C)[C@@]2(O)C#Cc1ccccc1`, for which the “diameter of the inhibition zone (DIZ)” value is “inactive”.
For `CC1(C)C(=O)N[C@@](CO)(C(=O)O)[C@]1(O)C#Cc1ccccc1`, the “diameter of the inhibition zone (DIZ)” value is “inactive”.
For the compound `COC(=O)[C@]12CO[C@H](C(C)(C)C)N1C(=O)C(C)(C)[C@@]2(O)CCCCCCO`, the “diameter of the inhibition zone (DIZ)” value is “inactive”.
In the case of `CCCCCCCCC#C[C@]1(O)C(C)(C)C(=O)N2[C@@H](C(C)(C)C)OC[C@@]21C(=O)OC`, the “diameter of the inhibition zone (DIZ)” value was “inactive”.
The same measure, in the same setting: for `CCCCCCCC(O)C(C)(C)C(=O)NCc1cn(CCCCC#C[C@]2(O)C(C)(C)C(=O)N[C@@]2(CO)C(=O)OC)nn1` (stereo partly drawn) the value was “inactive”; for `COC(=O)[C@]1(CO)NC(=O)C(C)(C)[C@@]1(O)C#CCNC(=O)C(C)(C)C(O)c1ccccc1` (stereo partly drawn), “inactive”.
On to `COC(=O)[C@]1(CO)NC(=O)C(C)(C)[C@@]1(O)C#Cc1ccccc1`, for which the “diameter of the inhibition zone (DIZ)” value was “inactive”.
Turning to `COC(=O)[C@]12CO[C@H](C(C)(C)C)N1C(=O)C(C)(C)[C@@]2(O)C#CCCCCO`, the “diameter of the inhibition zone (DIZ)” value was “inactive”.
In the case of `CCCCCCCCC#C[C@]1(O)C(C)(C)C(=O)N[C@@]1(CO)C(=O)OC`, the “diameter of the inhibition zone (DIZ)” value was “inactive”.
`COC(=O)[C@]12CO[C@H](C(C)(C)C)N1C(=O)C(C)(C)[C@@]2(O)CCCCCc1cc(CNC(=O)C(C)(C)C(O)c2ccccc2)on1` (stereo partly drawn): the “diameter of the inhibition zone (DIZ)” value was “inactive”.
As for `CCCCCCCC(O)C(C)(C)C(=O)NCc1cc(CCCCC[C@]2(O)C(C)(C)C(=O)N3[C@@H](C(C)(C)C)OC[C@@]32C(=O)OC)no1` (stereo partly drawn), the “diameter of the inhibition zone (DIZ)” value is “inactive”.

The test is the same for the next values; noted with them: read-out: DIZ.
For the compound `COC(=O)[C@]12CO[C@H](C(C)(C)C)N1C(=O)C(C)(C)[C@@]2(O)C#CCNC(=O)C(C)(C)C(O)c1ccccc1` (stereo partly drawn), the zone of inhibition at 4000 µg/mL is 17 mm.
Regarding `COC(=O)[C@]1(CO)NC(=O)C(C)(C)[C@@]1(O)C#CCCCCn1cc(CNC(=O)C(C)(C)C(O)c2ccccc2)nn1` (stereo partly drawn), the zone of inhibition at 4000 µg/mL turned out to be 15 mm.
In the case of `COC(=O)[C@]12CO[C@H](C(C)(C)C)N1C(=O)C(C)(C)[C@@]2(O)C#CCCCCn1cc(CNC(=O)C(C)(C)C(O)CCCCc2ccccc2)nn1` (stereo partly drawn), the zone of inhibition at 4000 µg/mL is 13 mm.
For `COC(=O)[C@]1(CO)NC(=O)C(C)(C)[C@@]1(O)CCCCCc1cc(CNC(=O)C(C)(C)C(O)CCCCc2ccccc2)on1` (stereo partly drawn), the zone of inhibition at 4000 µg/mL was found to be 14 mm.
For the compound `COC(=O)[C@]12CO[C@H](C(C)(C)C)N1C(=O)C(C)(C)[C@@]2(O)C#CCCCCBr`, the zone of inhibition at 4000 µg/mL is 14 mm.
On the same count and under the same terms, for `COC(=O)[C@]12CO[C@H](C(C)(C)C)N1C(=O)C(C)(C)[C@@]2(O)CCCCCc1cc(CNC(=O)C(C)(C)C(O)CCCCc2ccccc2)on1` (stereo partly drawn) the value was 15 mm; for `CCCCCCCC(O)C(C)(C)C(=O)NCc1cc(CCCCC[C@]2(O)C(C)(C)C(=O)N[C@@]2(CO)C(=O)OC)no1` (stereo partly drawn), 17 mm.
In the case of `CCCCCCCC(O)C(C)(C)C(=O)NCc1cn(CCCCC#C[C@]2(O)C(C)(C)C(=O)N3[C@@H](C(C)(C)C)OC[C@@]32C(=O)OC)nn1` (stereo partly drawn), the zone of inhibition at 4000 µg/mL stood at 14 mm.
On the same count and under the same terms, for `COC(=O)[C@]12CO[C@H](C(C)(C)C)N1C(=O)C(C)(C)[C@@]2(O)C#CCCCCn1cc(CNC(=O)C(C)(C)C(O)c2ccccc2)nn1` (stereo partly drawn) the value was 14 mm; for `COC(=O)[C@]1(CO)NC(=O)C(C)(C)[C@@]1(O)CCCCCc1cc(CNC(=O)C(C)(C)C(O)c2ccccc2)on1` (stereo partly drawn), 13 mm.
Turning to `COC(=O)[C@]1(CO)NC(=O)C(C)(C)[C@@]1(O)C#CCCCCn1cc(CNC(=O)C(C)(C)C(O)CCCCc2ccccc2)nn1` (stereo partly drawn), the zone of inhibition at 4000 µg/mL is 14 mm.

A further test has as its system Escherichia coli. The test is described as follows: Antibacterial activity against Escherichia coli X580 assessed as zone of diameter per molar relative to cephalosporin. It counts as functional.
Details: not given
In short, it runs like this:
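Hole-plate agar diffusion: test solutions were loaded into wells of bioassay plates and incubated overnight at 37 °C. Inhibition zone diameters were measured, and relative potency was expressed as zone diameter per M of analyte against standards prepared with cephalosporin C.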
As for `COC(=O)[C@]12CO[C@H](C(C)(C)C)N1C(=O)C(C)(C)[C@@]2(O)C#CCNC(=O)C(C)(C)C(O)c1ccccc1` (stereo partly drawn), the Activity turned out to be 0.1%.
Same read-out and setting: for `COC(=O)[C@]1(CO)NC(=O)C(C)(C)[C@@]1(O)CCCCCc1cc(CNC(=O)C(C)(C)C(O)CCCCc2ccccc2)on1` (stereo partly drawn) the value was 0.1%; for `COC(=O)[C@]12CO[C@H](C(C)(C)C)N1C(=O)C(C)(C)[C@@]2(O)C#CCCCCBr`, 0.05%; for `CCCCCCCC(O)C(C)(C)C(=O)NCc1cc(CCCCC[C@]2(O)C(C)(C)C(=O)N[C@@]2(CO)C(=O)OC)no1` (stereo partly drawn), 0.2%.
